Experimental data published in ChEMBL document CHEMBL2311289, “Novel 2-aminooctahydrocyclopentalene-3a-carboxamides as potent CCR2 antagonists” (Bioorg Med Chem Lett, 2013).

How the values were obtained:
[1] = molecular target: C-C chemokine receptor type 2 (Homo sapiens, UniProt P41597); experiment: Binding affinity to human CCR2
[2] = AUC in dog at 10 mg/kg, po; assay type: ADME, organism-based, Canis lupus familiaris; design: dose 10 mg/kg, route oral; conditions: plasma
In short: (§1)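 Dog pharmacokinetics: oral dosing at 10 mpk in 0.5% methocel and intravenous dosing at 2 mpk in 20% HPbCD. Readouts were systemic clearance, Vdss, oral t1/2 and oral AUC.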

[3] = Oral bioavailability in dog at 10 mg/kg; assay type: ADME, organism-based, Canis lupus familiaris; conditions: in vivo
[4] = Half life in dog at 10 mg/kg, po; assay type: ADME, organism-based, Canis lupus familiaris; design: dose 10 mg/kg, route oral; conditions: in vivo; in short: as §1
[5] = Volume of distribution at steady state in dog at 10 mg/kg, po and 2 mg/kg iv; assay type: ADME, organism-based, Canis lupus familiaris; conditions: in vivo, read-out: Vdss; in short: as §1
[6] = Clearance in dog at 10 mg/kg, po and 2 mg/kg iv; assay type: ADME, organism-based, Canis lupus familiaris; conditions: in vivo; in short: as §1
Mus musculus [7] = experiment: Antiinflammatory activity in thioglycollate-induced mouse peritonitis model expressing human CCR2 assessed as inhibition of macrophage infiltration administered as po bid; assay type: functional
In short: (§2)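 Acute inflammation model: peritonitis was induced with thioglycollate in mCCR2 knock-out/hCCR2 knock-in mice. Compound was given orally, and infiltration of macrophages into the peritoneum was measured.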

Mus musculus [8] = experiment: Antiinflammatory activity in thioglycollate-induced mouse peritonitis model expressing human CCR2 assessed as inhibition of macrophage infiltration at 10 mg/kg, po bid relative to control; assay type: functional; in short: as §2
Mus musculus [9] = experiment: Antiinflammatory activity in thioglycollate-induced mouse peritonitis model expressing human CCR2 assessed as inhibition of macrophage infiltration at 3 mg/kg, po bid relative to control; assay type: functional; in short: as §2
Mus musculus [10] = experiment: Antiinflammatory activity in thioglycollate-induced mouse peritonitis model expressing human CCR2 assessed as inhibition of macrophage infiltration at 1 mg/kg, po bid relative to control; assay type: functional; in short: as §2
Mus musculus [11] = experiment: Antiinflammatory activity in thioglycollate-induced mouse peritonitis model expressing human CCR2 assessed as inhibition of macrophage infiltration at 0.3 mg/kg, po bid relative to control; assay type: functional; in short: as §2
Cytochrome P450 2C9 = Cytochrome P450 2C9 (Homo sapiens, UniProt P11712); experiment: Inhibition of human CYP2C9; assay type: ADME
Chain of Cytochrome P450 2C9 (P11712 whole entry): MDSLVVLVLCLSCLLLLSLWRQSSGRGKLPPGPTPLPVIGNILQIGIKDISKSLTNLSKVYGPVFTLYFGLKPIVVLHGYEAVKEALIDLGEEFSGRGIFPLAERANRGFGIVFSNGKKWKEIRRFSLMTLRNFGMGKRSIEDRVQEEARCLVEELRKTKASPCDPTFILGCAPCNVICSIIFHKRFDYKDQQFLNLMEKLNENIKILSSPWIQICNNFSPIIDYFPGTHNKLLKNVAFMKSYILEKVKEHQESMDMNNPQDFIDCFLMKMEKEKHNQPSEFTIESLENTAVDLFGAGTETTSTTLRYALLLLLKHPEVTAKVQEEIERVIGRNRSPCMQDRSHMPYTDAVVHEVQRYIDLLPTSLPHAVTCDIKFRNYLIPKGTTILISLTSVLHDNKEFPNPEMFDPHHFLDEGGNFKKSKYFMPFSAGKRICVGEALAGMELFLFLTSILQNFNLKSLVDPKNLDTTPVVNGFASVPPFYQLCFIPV

Cytochrome P450 3A4 = Cytochrome P450 3A4 (Homo sapiens, UniProt P08684); experiment: Inhibition of human CYP3A4; assay type: ADME
Chain of Cytochrome P450 3A4 (P08684 whole entry): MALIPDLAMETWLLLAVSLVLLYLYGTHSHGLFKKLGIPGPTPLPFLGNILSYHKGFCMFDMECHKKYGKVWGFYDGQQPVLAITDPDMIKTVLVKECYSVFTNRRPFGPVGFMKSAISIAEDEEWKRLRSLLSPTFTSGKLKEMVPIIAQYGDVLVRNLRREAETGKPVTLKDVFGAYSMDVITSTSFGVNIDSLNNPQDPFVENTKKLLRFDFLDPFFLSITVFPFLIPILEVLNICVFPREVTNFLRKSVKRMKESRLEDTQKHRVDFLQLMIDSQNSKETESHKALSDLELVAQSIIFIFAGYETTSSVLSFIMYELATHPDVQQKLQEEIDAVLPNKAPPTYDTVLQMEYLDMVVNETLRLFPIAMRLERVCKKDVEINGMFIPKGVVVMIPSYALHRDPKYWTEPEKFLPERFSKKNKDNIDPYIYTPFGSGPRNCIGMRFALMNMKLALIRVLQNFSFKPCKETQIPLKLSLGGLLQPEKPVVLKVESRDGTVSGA

Cytochrome P450 2D6 = Cytochrome P450 2D6 (Homo sapiens, UniProt P10635); experiment: Inhibition of human CYP2D6; assay type: ADME
Chain of Cytochrome P450 2D6 (P10635 whole entry): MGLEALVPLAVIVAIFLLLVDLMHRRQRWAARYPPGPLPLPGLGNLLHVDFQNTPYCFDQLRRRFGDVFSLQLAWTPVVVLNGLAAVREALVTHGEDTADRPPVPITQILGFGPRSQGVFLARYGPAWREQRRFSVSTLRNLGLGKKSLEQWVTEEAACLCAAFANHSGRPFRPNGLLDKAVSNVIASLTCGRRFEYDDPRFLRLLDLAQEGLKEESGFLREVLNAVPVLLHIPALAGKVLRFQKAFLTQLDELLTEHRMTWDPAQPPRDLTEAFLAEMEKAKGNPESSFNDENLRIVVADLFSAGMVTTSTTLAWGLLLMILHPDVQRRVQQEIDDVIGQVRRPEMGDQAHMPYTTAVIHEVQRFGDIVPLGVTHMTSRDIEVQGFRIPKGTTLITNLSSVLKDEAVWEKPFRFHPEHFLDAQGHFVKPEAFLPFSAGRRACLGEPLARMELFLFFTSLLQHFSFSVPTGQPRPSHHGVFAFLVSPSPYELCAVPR

Cytochrome P450 2C19 = Cytochrome P450 2C19 (Homo sapiens, UniProt P33261); experiment: Inhibition of human CYP2C19; assay type: ADME
Chain of Cytochrome P450 2C19 (P33261 whole entry): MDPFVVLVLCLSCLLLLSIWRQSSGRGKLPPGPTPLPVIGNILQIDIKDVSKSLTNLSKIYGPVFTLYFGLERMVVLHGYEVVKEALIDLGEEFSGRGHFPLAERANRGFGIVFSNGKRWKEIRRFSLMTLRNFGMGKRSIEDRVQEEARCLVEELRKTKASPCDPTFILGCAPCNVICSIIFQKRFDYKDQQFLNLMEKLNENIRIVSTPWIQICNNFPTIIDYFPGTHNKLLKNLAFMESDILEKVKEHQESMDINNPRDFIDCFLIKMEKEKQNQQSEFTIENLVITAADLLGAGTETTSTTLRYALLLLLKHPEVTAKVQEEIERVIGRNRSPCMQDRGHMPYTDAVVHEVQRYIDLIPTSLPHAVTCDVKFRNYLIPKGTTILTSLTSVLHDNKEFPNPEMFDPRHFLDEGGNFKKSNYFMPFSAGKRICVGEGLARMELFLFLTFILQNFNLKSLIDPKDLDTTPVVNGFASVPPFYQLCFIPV

Cytochrome P450 1A2 = molecular target: T1, Cytochrome P450 1A2 (Homo sapiens, UniProt P05177); experiment: Inhibition of human CYP1A2; assay type: ADME
T1 sequence (P05177 whole entry): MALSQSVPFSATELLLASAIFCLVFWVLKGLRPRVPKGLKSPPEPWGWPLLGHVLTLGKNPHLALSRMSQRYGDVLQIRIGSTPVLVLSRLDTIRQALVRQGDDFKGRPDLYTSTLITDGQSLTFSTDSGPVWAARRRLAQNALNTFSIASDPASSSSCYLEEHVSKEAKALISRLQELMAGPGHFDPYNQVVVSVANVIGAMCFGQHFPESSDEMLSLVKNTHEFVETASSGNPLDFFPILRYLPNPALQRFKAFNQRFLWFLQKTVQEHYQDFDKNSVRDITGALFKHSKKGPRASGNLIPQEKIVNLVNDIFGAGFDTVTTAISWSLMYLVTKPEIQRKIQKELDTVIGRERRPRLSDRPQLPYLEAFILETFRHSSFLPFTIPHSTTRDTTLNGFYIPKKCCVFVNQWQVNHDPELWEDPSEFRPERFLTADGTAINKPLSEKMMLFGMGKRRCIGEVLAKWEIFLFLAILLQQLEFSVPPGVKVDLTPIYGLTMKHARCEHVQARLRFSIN

[12] = molecular target: Voltage-gated inwardly rectifying potassium channel KCNH2 (Homo sapiens, UniProt Q12809); experiment: Binding affinity to human ERG
Chain of Voltage-gated inwardly rectifying potassium channel KCNH2 (Q12809 whole entry): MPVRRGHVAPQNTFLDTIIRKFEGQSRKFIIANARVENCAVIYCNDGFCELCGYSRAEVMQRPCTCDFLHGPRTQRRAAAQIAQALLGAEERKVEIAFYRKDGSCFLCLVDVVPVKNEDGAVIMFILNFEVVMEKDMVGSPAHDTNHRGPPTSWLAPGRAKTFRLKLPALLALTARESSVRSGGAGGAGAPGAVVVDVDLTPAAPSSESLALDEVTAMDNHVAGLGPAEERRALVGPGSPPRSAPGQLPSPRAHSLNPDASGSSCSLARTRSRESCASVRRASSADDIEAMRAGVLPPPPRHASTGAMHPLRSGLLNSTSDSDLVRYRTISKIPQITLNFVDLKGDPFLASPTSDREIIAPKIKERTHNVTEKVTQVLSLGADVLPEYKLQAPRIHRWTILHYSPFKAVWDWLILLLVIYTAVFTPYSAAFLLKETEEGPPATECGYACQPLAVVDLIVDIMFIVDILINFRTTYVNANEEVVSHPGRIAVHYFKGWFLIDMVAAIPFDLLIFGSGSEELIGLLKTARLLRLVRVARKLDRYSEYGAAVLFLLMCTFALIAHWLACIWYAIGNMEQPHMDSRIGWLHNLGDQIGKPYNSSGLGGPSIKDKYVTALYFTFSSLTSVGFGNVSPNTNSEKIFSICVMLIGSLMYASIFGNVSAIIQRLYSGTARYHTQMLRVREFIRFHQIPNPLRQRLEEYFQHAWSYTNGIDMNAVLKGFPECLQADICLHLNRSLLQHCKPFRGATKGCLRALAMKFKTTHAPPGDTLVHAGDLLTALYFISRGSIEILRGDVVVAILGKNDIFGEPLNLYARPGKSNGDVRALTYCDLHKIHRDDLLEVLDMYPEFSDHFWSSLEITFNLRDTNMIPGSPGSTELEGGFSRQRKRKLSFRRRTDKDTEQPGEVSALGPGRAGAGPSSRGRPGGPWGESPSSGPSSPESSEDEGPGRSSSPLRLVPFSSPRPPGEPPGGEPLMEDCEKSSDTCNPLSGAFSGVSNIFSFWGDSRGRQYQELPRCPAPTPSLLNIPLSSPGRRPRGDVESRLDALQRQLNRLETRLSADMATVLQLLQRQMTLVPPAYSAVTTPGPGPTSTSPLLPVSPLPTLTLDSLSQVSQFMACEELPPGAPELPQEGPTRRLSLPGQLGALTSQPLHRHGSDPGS

Chain of C-C chemokine receptor type 2 (P41597 whole entry): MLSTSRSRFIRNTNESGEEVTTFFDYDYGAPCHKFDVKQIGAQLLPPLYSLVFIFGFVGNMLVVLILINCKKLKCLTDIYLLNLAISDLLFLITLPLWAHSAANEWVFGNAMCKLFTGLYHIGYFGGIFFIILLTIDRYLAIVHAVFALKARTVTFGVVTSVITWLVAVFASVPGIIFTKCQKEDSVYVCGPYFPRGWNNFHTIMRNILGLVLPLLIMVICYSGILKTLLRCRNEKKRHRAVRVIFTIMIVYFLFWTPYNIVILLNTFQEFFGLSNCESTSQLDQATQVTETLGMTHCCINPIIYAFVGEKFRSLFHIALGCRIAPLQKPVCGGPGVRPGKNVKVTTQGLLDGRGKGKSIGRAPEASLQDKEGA

| Compound | IC50 [1] | IC50 [12] | also measured |
| --- | --- | --- | --- |
| CO[C@@H]1COCC[C@@H]1N[C@@H]1C[C@H]2CCC[C@@]2(C(=O)N2CCc3ncc(C(F)(F)F)cc3C2)C1 |  |  | AUC [2]: 12100 ng·h/mL; bioavailability [3]: 100%; half-life [4]: 3.4 h; Vd [5]: 2.3 L/kg; clearance [6]: 15.2 mL/min/kg; ED50 (Mus musculus [7]): 0.1 mg/kg; inhibition in vivo at 10 mg/kg (Mus musculus [8]): 101%; inhibition in vivo at 3 mg/kg (Mus musculus [9]): 100%; inhibition in vivo at 1 mg/kg (Mus musculus [10]): 100%; inhibition in vivo at 0.3 mg/kg (Mus musculus [11]): 89%; IC50 (Cytochrome P450 2C9): > 10000 nM; IC50 (Cytochrome P450 3A4): 7500 nM; IC50 (Cytochrome P450 2D6): > 10000 nM; IC50 (Cytochrome P450 2C19): > 10000 nM; IC50 (Cytochrome P450 1A2): > 10000 nM |
| CCC(CC)N[C@@H]1C[C@H]2CCC[C@@]2(C(=O)N2CCc3ncc(C(F)(F)F)cc3C2)C1 | 3300 nM | > 50000 nM |  |
| O=C(N1CCc2ncc(C(F)(F)F)cc2C1)[C@@]12CCC[C@@H]1C[C@@H](NC1CCCC1)C2 | 2330 nM | 33500 nM |  |
| O=C(N1CCc2ncc(C(F)(F)F)cc2C1)[C@@]12CCC[C@@H]1C[C@@H](NC1CCCCCC1)C2 | 699 nM |  |  |
| O=C(N1CCc2ncc(C(F)(F)F)cc2C1)[C@@]12CCC[C@@H]1C[C@@H](NC1CCSCC1)C2 | 874 nM | 23100 nM |  |
| O=C(N1CCc2ncc(C(F)(F)F)cc2C1)[C@@]12CCC[C@@H]1C[C@@H](NC1CCS(=O)(=O)CC1)C2 | 3560 nM |  |  |
| O=C(N[C@@H]1C[C@H]2CCC[C@@]2(C(=O)N2CCc3ncc(C(F)(F)F)cc3C2)C1)C1CCOCC1 | > 25000 nM | > 50000 nM |  |
| COC1COCCC1N[C@@H]1C[C@H]2CCC[C@@]2(C(=O)N2CCc3ccc(OC(F)(F)F)cc3C2)C1 (mixture of isomers) | 16 nM |  |  |
| COC1COCCC1N[C@@H]1C[C@H]2C[C@H](F)C[C@@]2(C(=O)N2CCc3ncc(C(F)(F)F)cc3C2)C1 (mixture of isomers) | 23 nM |  |  |
| COC1COCCC1N[C@@H]1C[C@H]2C[C@@H](F)C[C@@]2(C(=O)N2CCc3ncc(C(F)(F)F)cc3C2)C1 (mixture of isomers) | 150 nM |  |  |
| COC1COCCC1N[C@@H]1C[C@H]2C[C@H](Cl)C[C@@]2(C(=O)N2CCc3ncc(C(F)(F)F)cc3C2)C1 (mixture of isomers) | 20 nM | > 50000 nM |  |
| COC1COCCC1N[C@@H]1C[C@H]2C[C@@H](C(F)(F)F)C[C@@]2(C(=O)N2CCc3ncc(C(F)(F)F)cc3C2)C1 (mixture of isomers) | 263 nM |  |  |
| COC1COCCC1N[C@@H]1C[C@H]2C[C@H](C(N)=O)C[C@@]2(C(=O)N2CCc3ncc(C(F)(F)F)cc3C2)C1 (mixture of isomers) | 88 nM |  |  |
| COC1COCCC1N[C@@H]1C[C@H]2CCC[C@@]2(C(=O)N2CCc3ncccc3C2)C1 (mixture of isomers) | > 25000 nM |  |  |
| COc1cnc2c(c1)CN(C(=O)[C@@]13CCC[C@@H]1C[C@@H](NC1CCOCC1OC)C3)CC2 (mixture of isomers) | > 25000 nM |  |  |
| COC1COCCC1N[C@@H]1C[C@H]2CCC[C@@]2(C(=O)N2CCc3ncc(OC(C)C)cc3C2)C1 (mixture of isomers) | 5600 nM |  |  |
| COC1COCCC1N[C@@H]1C[C@H]2CCC[C@@]2(C(=O)N2CCc3ccc(F)cc3C2)C1 (mixture of isomers) | 4400 nM |  |  |
| COC1COCCC1N[C@@H]1C[C@H]2CCC[C@@]2(C(=O)N2CCc3ccc(Cl)cc3C2)C1 (mixture of isomers) | 400 nM | 42400 nM |  |
| COC1COCCC1N[C@@H]1C[C@H]2CCC[C@@]2(C(=O)N2CCc3ccc(Br)cc3C2)C1 (mixture of isomers) | 290 nM | 20300 nM |  |
| COC1COCCC1N[C@@H]1C[C@H]2CCC[C@@]2(C(=O)N2CCc3ccc(C(F)(F)F)cc3C2)C1 (mixture of isomers) | 34 nM | 27600 nM |  |
| COC1COCCC1N[C@@H]1C[C@H]2CCCC[C@@]2(C(=O)N2CCc3ncc(C(F)(F)F)cc3C2)C1 (mixture of isomers) | 1070 nM |  |  |

The next lines start with results.

| IC50 [1] | Compound | IC50 [12] | also measured |
| --- | --- | --- | --- |
| 247 nM | COC1COCCC1N[C@@H]1C[C@H]2C[C@@H](N(C)C)C[C@@]2(C(=O)N2CCc3ncc(C(F)(F)F)cc3C2)C1 (stereo not given in full) |  |  |
| 1530 nM | O=C(N1CCc2ncc(C(F)(F)F)cc2C1)[C@@]12CCC[C@@H]1C[C@@H](NC1CCCCC1)C2 |  |  |
| 125 nM | O=C(N1CCc2ncc(C(F)(F)F)cc2C1)[C@@]12CCC[C@@H]1C[C@@H](NC1CCOCC1)C2 | 25700 nM |  |
| > 25000 nM | O=C(N1CCc2ncc(C(F)(F)F)cc2C1)[C@@]12CCC[C@@H]1C[C@@H](NCC1CCOCC1)C2 | 47000 nM |  |
| 7930 nM | O=C(N1CCc2ncc(C(F)(F)F)cc2C1)[C@@]12CCCC[C@@H]1C[C@@H](NC1CCOCC1)C2 | 38900 nM |  |
| 200 nM | COC1COCCC1N[C@@H]1C[C@H]2C[C@@H](OC)C[C@@]2(C(=O)N2CCc3ncc(C(F)(F)F)cc3C2)C1 (mixture of isomers) | > 50000 nM |  |
| 8090 nM | COC1COCCC1N[C@@H]1C[C@H]2C[C@H](N(C)C)C[C@@]2(C(=O)N2CCc3ncc(C(F)(F)F)cc3C2)C1 (mixture of isomers) |  |  |
| 1800 nM | COC1COCCC1N[C@@H]1C[C@H]2CCC[C@@]2(C(=O)N2CCc3ccc(C#N)cc3C2)C1 (mixture of isomers) |  |  |
| 95 nM | COC1COCCC1N[C@@H]1C[C@H]2CC(F)(F)C[C@@]2(C(=O)N2CCc3ncc(C(F)(F)F)cc3C2)C1 (mixture of isomers) | > 50000 nM |  |
| 45 nM | COC1COCCC1N[C@@H]1C[C@H]2C[C@@H](Cl)C[C@@]2(C(=O)N2CCc3ncc(C(F)(F)F)cc3C2)C1 (mixture of isomers) | > 50000 nM |  |
| 1260 nM | COC1COCCC1N[C@@H]1C[C@H]2C[C@H](C(F)(F)F)C[C@@]2(C(=O)N2CCc3ncc(C(F)(F)F)cc3C2)C1 (mixture of isomers) |  |  |
| 130 nM | COC1COCCC1N[C@@H]1C[C@H]2C[C@@H](C(N)=O)C[C@@]2(C(=O)N2CCc3ncc(C(F)(F)F)cc3C2)C1 (mixture of isomers) |  |  |
| 59 nM | COC1COCCC1N[C@@H]1C[C@H]2C[C@H](O)C[C@@]2(C(=O)N2CCc3ncc(C(F)(F)F)cc3C2)C1 (mixture of isomers) | > 50000 nM |  |
| 58 nM | COC1COCCC1N[C@@H]1C[C@H]2C[C@@H](O)C[C@@]2(C(=O)N2CCc3ncc(C(F)(F)F)cc3C2)C1 (mixture of isomers) | > 50000 nM |  |
| 210 nM | COC1COCCC1N[C@@H]1C[C@H]2C[C@H](OC)C[C@@]2(C(=O)N2CCc3ncc(C(F)(F)F)cc3C2)C1 (mixture of isomers) | > 50000 nM |  |
| 1100 nM | COC1COCCC1N[C@@H]1C[C@H]2CCC[C@@]2(C(=O)N2CCc3ncc(Cl)cc3C2)C1 (mixture of isomers) |  |  |
| 200 nM | COC1COCCC1N[C@@H]1C[C@H]2CCC[C@@]2(C(=O)N2CCc3ncc(Br)cc3C2)C1 (mixture of isomers) |  |  |
| 1500 nM | COC1COCCC1N[C@@H]1C[C@H]2CCC[C@@]2(C(=O)N2CCc3ncc([N+](=O)[O-])cc3C2)C1 (mixture of isomers) |  |  |
